# Calls of active or inactive are those of the source. The rule behind the calls is not given here.
# Key:
# MDCK = experiment: Cytotoxicity against dog MDCK cells assessed as reduction in cell viability at 100 uM measured after 40 hrs by Celltiter-Glo assay; format: cell-based, Canis lupus familiaris
# Summary of the method: (§1)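 Uninfected MDCK cells were grown overnight in 96-well plates with 1% FBS. They were then exposed to increasing compound concentrations, or to a single 100 μM screen, for 40 h, and viability was read by CellTiter-Glo. CC50 is the concentration causing 50% death of uninfected cells.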
# Influenza A virus [1] = experiment: Antiviral activity against Influenza A virus A/WSN/33 infected in MDCK cells assessed as reduction in virus-induced cytopathic effect at 100 uM after 40 hrs by Celltiter-Glo assay relative to control; format: functional; details: A/WSN/33, MDCK
# Summary of the method: (§2)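 This was a single-concentration screen at 100 μM in MDCK cells infected with A/WSN/33 at MOI 0.1. CPE protection was read by CellTiter-Glo after 40 h of incubation. The inhibition rate was expressed relative to 1% DMSO (final) negative control, with oseltamivir phosphate as the positive control. Experiments were run in triplicate.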
# [2] = Cytotoxicity against dog MDCK cells assessed as reduction in cell viability measured after 40 hrs by Celltiter-Glo assay; format: cell-based, Canis lupus familiaris; summary of the method: as §1
# Influenza A virus [3] = experiment: Antiviral activity against Influenza A virus A/WSN/33 assessed as inhibition of virus-induced cytopathic effect after 40 hrs by Celltiter-Glo assay; format: functional, organism-based; details: A/WSN/33, 40 h
# Summary of the method: (§3)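 MDCK cells were seeded in 96-well plates, left overnight, then infected with influenza virus at MOI 0.1 and treated with the compound. After 40 h, viability was read by CellTiter-Glo luminescence. 1% DMSO (final) served as the negative control and oseltamivir phosphate as the positive control. IC50 is the concentration that inhibits virus-induced CPE by 50%, taken from dose-response curves in replicate independent experiments.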
# [4] = Selectivity index, ratio of CC50 for MDCK cells to IC50 for influenza A virus A/WSN/33; format: toxicity; details: dog, read-out: Ratio CC50/IC50
# Summary of the method: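 SI was calculated as CC50 (uninfected MDCK, 40 h CellTiter-Glo) divided by IC50 (50% inhibition of A/WSN/33 replication in MDCK, MOI 0.1, 40 h CellTiter-Glo).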
# Influenza A virus [5] = experiment: Antiviral activity against Influenza A virus A/Victoria/361/2011(H3N2) infected in MDCK cells assessed as inhibition of virus-induced cytopathic effect after 40 hrs by Celltiter-Glo assay; format: functional, organism-based; summary of the method: as §3
# Influenza B virus [6] = experiment: Antiviral activity against Influenza B virus B/Yamagata/16/88(BY) infected in MDCK cells assessed as inhibition of virus-induced cytopathic effect after 40 hrs by Celltiter-Glo assay; format: functional, organism-based; summary of the method: as §3
# Influenza B virus [7] = experiment: Antiviral activity against Influenza B virus B/Sichuan/531/2018(BV) infected in MDCK cells assessed as inhibition of virus-induced cytopathic effect after 40 hrs by Celltiter-Glo assay; format: functional, organism-based; summary of the method: as §3
# Influenza B virus [8] = experiment: Antiviral activity against Influenza B virus B/Massachusetts/2/2012(BV) infected in MDCK cells assessed as inhibition of virus-induced cytopathic effect after 40 hrs by Celltiter-Glo assay; format: functional, organism-based; summary of the method: as §3
# [9] = Cytotoxicity against dog MDCK cells assessed as cell viability at 100 uM measured after 40 hrs by Celltiter-Glo assay relative to control; format: cell-based, Canis lupus familiaris; details: read-out: Activity; summary of the method: as §1
# Influenza A virus [10] = experiment: Antiviral activity against Influenza A virus A/WSN/33 infected in MDCK cells assessed as reduction in virus-induced cytopathic effect at 100 uM after 40 hrs by Celltiter-Glo assay; format: functional, organism-based; summary of the method: as §2
# [11] = target: Hemagglutinin (Influenza A virus) (UniProt B4URE7); experiment: Inhibition of influenza A virus A/WSN/33 HA-mediated chicken erythrocytes hemagglutination pretreated with compound followed by erythrocytes addition measured after 30 mins
# Summary of the method: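 Compound was serially diluted 2-fold in saline and mixed with an equal volume of A/WSN/33 (H1N1) virus in V-bottom plates. Freshly prepared chicken red blood cells (1% v/v in saline) were then added. After 30 min at room temperature, erythrocyte aggregation was scored visually. Anti-HA antibody served as the positive control.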
# Influenza B virus [12] = experiment: Potency index, ratio of OSV-p IC50 to compound IC50 for antiviral activity against Influenza B virus B/Yamagata/16/88(BY); format: functional
# Hemagglutinin (Influenza A virus), sequence (B4URE7 as listed by the source): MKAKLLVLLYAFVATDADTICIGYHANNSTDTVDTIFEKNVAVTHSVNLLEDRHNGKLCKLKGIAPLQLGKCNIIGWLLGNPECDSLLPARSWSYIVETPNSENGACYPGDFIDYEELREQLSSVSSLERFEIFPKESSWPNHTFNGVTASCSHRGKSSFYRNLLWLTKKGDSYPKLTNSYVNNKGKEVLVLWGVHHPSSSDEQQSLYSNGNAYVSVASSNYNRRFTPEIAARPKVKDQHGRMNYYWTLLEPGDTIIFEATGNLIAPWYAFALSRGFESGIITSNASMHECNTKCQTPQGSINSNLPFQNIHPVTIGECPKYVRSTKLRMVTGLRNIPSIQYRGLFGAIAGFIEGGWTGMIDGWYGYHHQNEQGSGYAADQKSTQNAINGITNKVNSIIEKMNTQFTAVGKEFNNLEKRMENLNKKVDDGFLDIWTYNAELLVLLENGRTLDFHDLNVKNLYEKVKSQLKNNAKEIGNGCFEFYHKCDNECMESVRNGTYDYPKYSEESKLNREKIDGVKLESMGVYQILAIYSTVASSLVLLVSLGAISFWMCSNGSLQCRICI
structure (smiles),measurement,setting,value
CC1(C)CC[C@]2(C(=O)NCc3cn([C@@H]4O[C@H](CO)[C@@H](O[C@H]5O[C@H](CO)[C@@H](O)[C@H](O)[C@H]5O)[C@H](O)[C@H]4O)nn3)CC[C@]3(C)C(=CC[C@@H]4[C@@]5(C)CC[C@H](O)C(C)(C)[C@@H]5CC[C@]43C)[C@@H]2C1,Activity,MDCK,Non-Toxic
CC1(C)CC[C@]2(C(=O)NCc3cn([C@@H]4O[C@H](CO)[C@H](O)[C@H](O)[C@H]4O)nn3)CC[C@]3(C)C(=CC[C@@H]4[C@@]5(C)CC[C@H](O)C(C)(C)[C@@H]5CC[C@]43C)[C@@H]2C1,Activity,MDCK,Non-Toxic
CC(=O)OC[C@H]1O[C@@H](n2cc(CNC(=O)[C@]34CCC(C)(C)C[C@H]3C3=CC[C@@H]5[C@@]6(C)CC[C@H](O)C(C)(C)[C@@H]6CC[C@@]5(C)[C@]3(C)CC4)nn2)[C@H](OC(C)=O)[C@@H](OC(C)=O)[C@H]1OC(C)=O,inhibition at 100 µM,Influenza A virus [1],75%
same,Activity,MDCK,Toxic
CC(=O)OC[C@H]1O[C@@H](n2cc(CNC(=O)[C@]34CCC(C)(C)C[C@H]3C3=CC[C@@H]5[C@@]6(C)CC[C@H](O)C(C)(C)[C@@H]6CC[C@@]5(C)[C@]3(C)CC4)nn2)[C@H](OC(C)=O)[C@@H](OC(C)=O)[C@@H]1OC(C)=O,Activity,MDCK,Non-Toxic
CC1(C)CC[C@]2(C(=O)NCc3cn([C@@H]4OC[C@@H](O)[C@H](O)[C@H]4O)nn3)CC[C@]3(C)C(=CC[C@@H]4[C@@]5(C)CC[C@H](O)C(C)(C)[C@@H]5CC[C@]43C)[C@@H]2C1,inhibition at 100 µM,Influenza A virus [1],75%
same,Activity,MDCK,Toxic
CC1(C)CC[C@]2(C(=O)NCc3cn([C@@H]4O[C@H](CO)[C@@H](O[C@@H]5O[C@H](CO)[C@@H](O)[C@H](O)[C@H]5O)[C@H](O)[C@H]4O)nn3)CC[C@]3(C)C(=CC[C@@H]4[C@@]5(C)CC[C@H](O)C(C)(C)[C@@H]5CC[C@]43C)[C@@H]2C1,Activity,MDCK,Non-Toxic
CC(=O)OC[C@H]1O[C@@H](n2cc(CNC(=O)[C@]34CCC(C)(C)C[C@H]3C3=CC[C@@H]5[C@@]6(C)CC[C@H](O)C(C)(C)[C@@H]6CC[C@@]5(C)[C@]3(C)CC4)nn2)[C@H](OC(C)=O)[C@@H](OC(C)=O)[C@@H]1O[C@@H]1O[C@H](COC(C)=O)[C@@H](OC(C)=O)[C@H](OC(C)=O)[C@H]1OC(C)=O,Activity,MDCK,Non-Toxic
CC(=O)O[C@@H]1[C@@H](OC(C)=O)[C@H](C)O[C@@H](n2cc(CNC(=O)[C@]34CCC(C)(C)C[C@H]3C3=CC[C@@H]5[C@@]6(C)CC[C@H](O)C(C)(C)[C@@H]6CC[C@@]5(C)[C@]3(C)CC4)nn2)[C@@H]1OC(C)=O,Activity,MDCK,Non-Toxic
CC(=O)O[C@@H]1[C@@H](OC(C)=O)[C@H](OC(C)=O)CO[C@H]1n1cc(CNC(=O)[C@]23CCC(C)(C)C[C@H]2C2=CC[C@@H]4[C@@]5(C)CC[C@H](O)C(C)(C)[C@@H]5CC[C@@]4(C)[C@]2(C)CC3)nn1,Activity,MDCK,Non-Toxic
CC(=O)OC[C@H]1O[C@@H](O[C@H]2[C@H](OC(C)=O)[C@@H](OC(C)=O)[C@H](n3cc(CNC(=O)[C@]45CCC(C)(C)C[C@H]4C4=CC[C@@H]6[C@@]7(C)CC[C@H](O)C(C)(C)[C@@H]7CC[C@@]6(C)[C@]4(C)CC5)nn3)O[C@@H]2COC(C)=O)[C@H](OC(C)=O)[C@@H](OC(C)=O)[C@H]1OC(C)=O,Activity,MDCK,Non-Toxic
CCOC(=O)C1=C[C@@H](OC(CC)CC)[C@H](NC(C)=O)[C@@H](N)C1 [OSELTAMIVIR PHOSPHATE],CC50 at 40 h,[2],> 100 µM
same,IC50,Influenza A virus [3],1.82 µM
same,selectivity ratio,[4],> 54.9
same,IC50,Influenza A virus [5],> 100 µM
same,IC50,Influenza B virus [6],23.4 µM
same,IC50,Influenza B virus [7],> 100 µM
same,IC50,Influenza B virus [8],> 100 µM
CC1(C)CC[C@]2(C(=O)NCc3cn([C@H]4O[C@H](CO)[C@@H](O)[C@H](O)[C@@H]4O)nn3)CC[C@]3(C)C(=CC[C@@H]4[C@@]5(C)CC[C@H](O)C(C)(C)[C@@H]5CC[C@]43C)[C@@H]2C1,Activity,MDCK,Non-Toxic
CC1(C)CC[C@]2(C(=O)NCc3cn([C@@H]4OC[C@H](O)[C@H](O)[C@H]4O)nn3)CC[C@]3(C)C(=CC[C@@H]4[C@@]5(C)CC[C@H](O)C(C)(C)[C@@H]5CC[C@]43C)[C@@H]2C1,inhibition at 100 µM,Influenza A virus [1],> 75%
same,"viability at 40 h, 100 µM",[9],> 75%
same,CC50 at 40 h,[2],> 100 µM
same,IC50,Influenza A virus [3],12.9 µM
same,selectivity ratio,[4],> 7.73
same,Activity,MDCK,Non-Toxic
C[C@@H]1O[C@@H](n2cc(CNC(=O)[C@]34CCC(C)(C)C[C@H]3C3=CC[C@@H]5[C@@]6(C)CC[C@H](O)C(C)(C)[C@@H]6CC[C@@]5(C)[C@]3(C)CC4)nn2)[C@H](O)[C@H](O)[C@H]1O,inhibition at 100 µM,Influenza A virus [1],75%
same,Activity,MDCK,Toxic
CC1(C)CC[C@]2(C(=O)NCc3cn([C@@H]4O[C@H](CO)[C@@H](O[C@H]5O[C@H](CO)[C@@H](O[C@H]6O[C@H](CO)[C@@H](O)[C@H](O)[C@H]6O)[C@H](O)[C@H]5O)[C@H](O)[C@H]4O)nn3)CC[C@]3(C)C(=CC[C@@H]4[C@@]5(C)CC[C@H](O)C(C)(C)[C@@H]5CC[C@]43C)[C@@H]2C1,Activity,Influenza A virus [10],inactive
same,Activity,MDCK,Non-Toxic
CC(=O)OC[C@H]1O[C@@H](n2cc(CNC(=O)[C@]34CCC(C)(C)C[C@H]3C3=CC[C@@H]5[C@@]6(C)CC[C@H](O)C(C)(C)[C@@H]6CC[C@@]5(C)[C@]3(C)CC4)nn2)[C@H](OC(C)=O)[C@@H](OC(C)=O)[C@@H]1O[C@H]1O[C@H](COC(C)=O)[C@@H](O[C@H]2O[C@H](COC(C)=O)[C@@H](OC(C)=O)[C@H](OC(C)=O)[C@H]2OC(C)=O)[C@H](OC(C)=O)[C@H]1OC(C)=O,Activity,Influenza A virus [10],inactive
same,Activity,MDCK,Non-Toxic
CC1(C)CC[C@]2(C(=O)NCc3cn([C@@H]4O[C@H](CO)[C@@H](O)[C@H](O)[C@H]4O)nn3)CC[C@]3(C)C(=CC[C@@H]4[C@@]5(C)CC[C@H](O)C(C)(C)[C@@H]5CC[C@]43C)[C@@H]2C1,inhibition at 100 µM,Influenza A virus [1],> 75%
same,"viability at 40 h, 100 µM",[9],> 75%
same,CC50 at 40 h,[2],> 100 µM
same,inhibition,[11],Active
same,IC50,Influenza A virus [3],5.47 µM
same,selectivity ratio,[4],> 18.3
same,IC50,Influenza A virus [5],10.4 µM
same,IC50,Influenza B virus [6],5.54 µM
same,IC50,Influenza B virus [7],26.1 µM
same,IC50,Influenza B virus [8],11.5 µM
same,Ratio IC50,Influenza B virus [12],4
same,Activity,MDCK,Non-Toxic
CC(=O)O[C@@H]1[C@@H](OC(C)=O)[C@H](n2cc(CNC(=O)[C@]34CCC(C)(C)C[C@H]3C3=CC[C@@H]5[C@@]6(C)CC[C@H](O)C(C)(C)[C@@H]6CC[C@@]5(C)[C@]3(C)CC4)nn2)OC[C@@H]1OC(C)=O,Activity,MDCK,Non-Toxic
CC(=O)OC[C@H]1O[C@H](n2cc(CNC(=O)[C@]34CCC(C)(C)C[C@H]3C3=CC[C@@H]5[C@@]6(C)CC[C@H](O)C(C)(C)[C@@H]6CC[C@@]5(C)[C@]3(C)CC4)nn2)[C@@H](OC(C)=O)[C@@H](OC(C)=O)[C@@H]1OC(C)=O,inhibition at 100 µM,Influenza A virus [1],> 75%
same,"viability at 40 h, 100 µM",[9],> 75%
same,CC50 at 40 h,[2],> 100 µM
same,IC50,Influenza A virus [3],7.22 µM
same,selectivity ratio,[4],> 13.8
same,Activity,MDCK,Non-Toxic
CC1(C)CC[C@]2(C(=O)NCc3cn([C@@H]4O[C@H](CO)[C@@H](O[C@@H]5O[C@H](CO)[C@H](O)[C@H](O)[C@H]5O)[C@H](O)[C@H]4O)nn3)CC[C@]3(C)C(=CC[C@@H]4[C@@]5(C)CC[C@H](O)C(C)(C)[C@@H]5CC[C@]43C)[C@@H]2C1,Activity,MDCK,Non-Toxic
CC(=O)OC[C@H]1O[C@@H](n2cc(CNC(=O)[C@]34CCC(C)(C)C[C@H]3C3=CC[C@@H]5[C@@]6(C)CC[C@H](O)C(C)(C)[C@@H]6CC[C@@]5(C)[C@]3(C)CC4)nn2)[C@H](OC(C)=O)[C@@H](OC(C)=O)[C@@H]1O[C@H]1O[C@H](COC(C)=O)[C@@H](OC(C)=O)[C@H](OC(C)=O)[C@H]1OC(C)=O,Activity,MDCK,Non-Toxic
CC1(C)CC[C@]2(C(=O)O)CC[C@]3(C)C(=CC[C@@H]4[C@@]5(C)CC[C@H](O)C(C)(C)[C@@H]5CC[C@]43C)[C@@H]2C1 [OLEANOLIC_ACID],CC50 at 40 h,[2],> 100 µM
same,IC50,Influenza A virus [3],72.2 µM
same,selectivity ratio,[4],> 1.38

# — ChEMBL document CHEMBL4359890, “Design, synthesis of oleanolic acid-saccharide conjugates using click chemistry methodology and study of their anti-influenza activity” (Eur J Med Chem, 2019)
